# In all, about 300,000 compounds went through this assay and about 120 (0.04%) were called active. The sample holds actives, similar compounds and a random draw of the others, so the mix is not that of the screen.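 The calls were made as follows: active = more than half of replicate wells score below -50%, meaning over 50% inhibition versus plate controls; inconclusive = some replicates but at most half score below -50%; inactive = no replicate scores below -50%.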
# Molecular target: Glycogen synthase kinase-3 beta (Homo sapiens) (UniProt P49841)
# Sequence (P49841 whole entry, looked up): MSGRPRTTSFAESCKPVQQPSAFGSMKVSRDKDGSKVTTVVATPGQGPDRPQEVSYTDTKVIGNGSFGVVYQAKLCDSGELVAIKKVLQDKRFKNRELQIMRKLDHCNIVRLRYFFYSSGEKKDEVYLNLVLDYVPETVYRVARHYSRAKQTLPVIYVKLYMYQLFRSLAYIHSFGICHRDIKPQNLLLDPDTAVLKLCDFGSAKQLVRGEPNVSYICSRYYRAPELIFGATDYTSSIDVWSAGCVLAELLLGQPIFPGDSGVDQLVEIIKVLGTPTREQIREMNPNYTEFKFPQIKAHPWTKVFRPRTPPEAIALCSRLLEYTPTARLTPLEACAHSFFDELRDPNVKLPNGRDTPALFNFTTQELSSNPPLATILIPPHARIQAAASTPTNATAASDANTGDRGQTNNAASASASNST
# Assay: human GSK3beta kinase inhibitors, primary screen, biochemical, cell-free homogeneous, HTS (AID 2097);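 also: 0% = median DMSO wells and -100% = median GW8510 positive control wells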
# Conditions: GST-GSK3beta kinase, ADP-Glo luminescence, 60 min; at 10 µM; active compounds read low
# Method in brief: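 Test system: GST-tagged human GSK3beta kinase, cell-free; evaluation: activity score scaled between in-plate DMSO and GW8510 controls; measured by: ADP-Glo luminescence; incubation: 60 min reaction, RT; benchmarks: DMSO and 20 µM GW8510; reagent: peptide substrate plus 25 µM ATP (final); medium: Tris/MgCl2 kinase buffer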
row,Compound,activity score (negative = inhibition)
1,CCOC(=O)C[C@H]1c2ccc(C(F)(F)F)cc2S(=O)(=O)N1c1ccccc1,3.21% (inactive)
2,O=C(NCc1ccco1)/C(=C\c1cccc([N+](=O)[O-])c1)NC(=O)c1ccco1,-2.64% (inactive)
3,CCC(C(=O)OCC(=O)Nc1ccccc1-c1ccccc1)c1ccccc1 (stereo unspecified),0.894% (inactive)
4,CC(OC(=O)c1ccc(S(=O)(=O)N2CCOCC2)cc1)c1ccccc1 (stereo unspecified),-0.509% (inactive)
5,C=CCn1cc(C(=O)NCc2ccc(Cl)cc2)c(=O)c2cc(S(=O)(=O)N(CC)CC)ccc21,4.27% (inactive)
6,COCCn1c(SCC(=O)Nc2ccccc2F)nc2c(c1=O)SCC2,0.573% (inactive)
7,CCN(CC(=O)N1CCCC1)S(=O)(=O)c1ccc(F)cc1,-0.618% (inactive)
8,COc1cc(CN2CCC(n3nccc3NC(=O)CCCc3ccccc3)CC2)ccc1O,1.56% (inactive)
9,Nc1cccnc1Sc1ccccc1,-4.02% (inactive)
10,O=C(CCCN1C(=O)CSc2ncccc21)N1CCN(c2cccc(C(F)(F)F)c2)CC1,-4.32% (inactive)
11,CCCCn1c(=O)c(CCC(=O)OCC(=O)Nc2ccc(C)c(Cl)c2)nc2ccccc21,-3% (inactive)
12,C/C(CC(=O)NCc1ccc(Cl)cc1)=N\NC(=O)COc1ccc(C)cc1Br,-2.78% (inactive)
13,COC(=O)c1c(C(=O)OC)c(-c2cccc(C)c2)n2c1CS(=O)C2 (stereo unspecified),-0.0395% (inactive)
14,Cc1ccn2c(=O)c(NC(=O)c3cccc4ccccc34)c(C)nc2c1,-0.598% (inactive)
15,Cc1cccc(NC(=O)C2CC(=O)OC23CCCC3)c1 (stereo unspecified),2.08% (inactive)
16,COC(=O)c1ccc2c(C(C)(C)O)c(C(C)(C)O)[nH]c2c1,0.923% (inactive)
17,CSCCNCc1cn(-c2ccc(F)cc2F)nc1-c1ccccc1C,6.14% (inactive)
18,O=C(C1CC1)N1N=C2CCCCC2C1(O)C(F)(F)F (stereo unspecified),-1.66% (inactive)
19,CC(=O)Nc1ccccc1OC(C)C(=O)N1CCC(C)CC1 (stereo unspecified),0.974% (inactive)
20,O=C(O)C1CCCN1C1=NS(=O)(=O)c2ccccc21 (stereo unspecified),1.84% (inactive)
21,Cc1c(C(=O)NCCN(C)C)oc2ccc(S(=O)(=O)N3CCCC3)cc12,-4.78% (inactive)
22,Cc1ccc(C(=O)Nc2nc3ccc(Cl)cc3s2)o1,-1.18% (inactive)
23,CCc1nn(CCCC(=O)Nc2ccc(C)cc2C)c(=O)c2cc3occc3n12,2.31% (inactive)
24,C=CCOc1c2ccc(C(=O)N(CC)c3ccc(OC)cc3)cc2nn1C,0.746% (inactive)
25,COC(C[C@H](O)CC(=O)[C@@H](C)OCc1ccccc1)OC,-8.84% (inactive)
26,COc1ccc2c(c1OC)C(=O)N(c1ccc(O)cc1)C2,-1.79% (inactive)

# Reference: PubChem BioAssay AID2097 (Broad Institute, 2009)
